Data published in ChEMBL document CHEMBL1123513, “Role of the C-terminal carboxylate in angiotensin II activity: alcohol, ketone, and ester analogues of angiotensin II” (1986).
Square brackets hold non-standard residues; d marks the D form. Peptide text beside a SMILES is read from it. * marks the point of attachment. αMeF = C[C@](N)(Cc1ccccc1)C(=O)O; Phe(ol) = N[C@H](CO)Cc1ccccc1; X1 = CC(=O)[C@H](Cc1ccccc1)N*

Experiments:
Rattus norvegicus [1] = organism: Rattus norvegicus; experiment: Compound was tested for pressor response in rat; format: functional
Outline: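 Urethane-anesthetized male Zivic-Miller rats; blood pressure recorded from the cannulated left femoral artery via a linear core transducer. Peptides were injected into the cannulated right jugular vein with an automatic dispensing syringe. An AII dose-response curve was run before and after each analogue, so each animal served as its own control. Dose-response data are given as mean ± SEM, with the number of animals stated.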

Rattus norvegicus [2] = organism: Rattus norvegicus; experiment: Compound was tested for oxytocic response in rat; format: functional

Compound	Activity (Rattus norvegicus [1])	Activity (Rattus norvegicus [2])
CC(=O)N[C@@H](CC(N)=O)C(=O)N[C@@H](CCCN=C(N)N)C(=O)N[C@H](C(=O)N[C@@H](Cc1ccc(O)cc1)C(=O)N[C@H](C(=O)N[C@@H](Cc1c[nH]cn1)C(=O)N1CCC[C@H]1C(=O)N[C@@H](Cc1ccccc1)C(C)=O)C(C)C)C(C)C (Ac-NRVYVHP-X1)	0.03%	0.4%
COC(=O)[C@H](Cc1ccccc1)NC(=O)[C@@H]1CCCN1C(=O)[C@H](Cc1c[nH]cn1)NC(=O)[C@@H](NC(=O)[C@H](Cc1ccc(O)cc1)NC(=O)[C@@H](NC(=O)[C@H](CCCN=C(N)N)NC(=O)[C@H](CC(N)=O)NC(C)=O)C(C)C)C(C)C (Ac-NRVYVHPF-OMe)	13%	20%
CC(=O)N[C@@H](CC(N)=O)C(=O)N[C@@H](CCCN=C(N)N)C(=O)N[C@H](C(=O)N[C@@H](Cc1ccc(O)cc1)C(=O)N[C@H](C(=O)N[C@@H](Cc1c[nH]cn1)C(=O)N1CCC[C@H]1C(=O)N[C@H](CO)Cc1ccccc1)C(C)C)C(C)C (Ac-NRVYVHP[Phe(ol)])	0.001%	0.09%
COC(=O)[C@](C)(Cc1ccccc1)NC(=O)[C@@H]1CCCN1C(=O)[C@H](Cc1c[nH]cn1)NC(=O)[C@@H](NC(=O)[C@H](Cc1ccc(O)cc1)NC(=O)[C@@H](NC(=O)[C@H](CCCN=C(N)N)NC(=O)[C@H](CC(N)=O)NC(C)=O)C(C)C)C(C)C (Ac-NRVYVHP[αMeF]-OMe)	0.001%	0.002%
H-NRVYVHPF-OH [ANGIOTENSIN AMIDE]	100%	100%
